Data on five compounds can be found in ChEMBL document CHEMBL1145515, “In Vitro activities of isepamicin, other aminoglycosides, and capreomycin against clinical isolates of rapidly growing mycobacteria in Taiwan” (2007).

What all share (type): functional
Assay [1] deals with Mycobacteroides abscessus. Description: Antimicrobial activity against Mycobacterium abscessus R31 isolate after 3 to 5 days by broth microdilution method. In short, it runs like this: (§1)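 Clinical isolates subcultured on Trypticase soy agar with 5% sheep blood, 30°C, 72 h. Colonies suspended in cation-supplemented Mueller-Hinton broth to a final inoculum of 5 × 10^5 CFU/ml. Twofold serial dilutions made in the same broth, final well concentrations 0.25 to 128 μg/ml. Trays incubated at 30°C; MIC read after 3 to 5 days.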

In assay [2] the test system is Mycobacteroides abscessus. As to the kind of experiment: Antimicrobial activity against Mycobacterium abscessus R39 isolate after 3 to 5 days by broth microdilution method. In short, it runs like this:
as §1
Background: Dilution methods test growth across graded concentrations, often in twofold steps.

Assay [3] relates to Mycolicibacterium fortuitum. Description: Antimicrobial activity against Mycobacterium fortuitum V61 isolate after 3 to 5 days by broth microdilution method. In short, it runs like this:
as §1

Assay [4] deals with Mycolicibacterium fortuitum. As to the kind of experiment: Antimicrobial activity against Mycobacterium fortuitum after 3 to 5 days by broth microdilution method. In short, it runs like this: as §1
Assay [5] has as its system Mycobacteroides abscessus. As to the kind of experiment: Antimicrobial activity against Mycobacterium abscessus after 3 to 5 days by broth microdilution method. In short, it runs like this: as §1
The test system of assay [6] is Mycolicibacterium fortuitum. Description: Antimicrobial activity against Mycobacterium fortuitum V146 isolate after 3 to 5 days by broth microdilution method. In short, it runs like this:
as §1

In assay [7] the test system is Mycolicibacterium fortuitum. As to the kind of experiment: Antimicrobial activity against Mycobacterium fortuitum V13 isolate after 3 to 5 days by broth microdilution method. Summed up:
as §1

Assay [8] relates to Mycobacteroides abscessus. Description: Antimicrobial activity against Mycobacterium abscessus V120 isolate after 3 to 5 days by broth microdilution method. In short, it runs like this: as §1
Assay [9] concerns Mycobacteroides abscessus. Description: Antimicrobial activity against Mycobacterium abscessus R53 isolate after 3 to 5 days by broth microdilution method. In short, it runs like this:
as §1

For assay [10], the system named is Mycobacteroides abscessus. Description: Antimicrobial activity against Mycobacterium abscessus NTU446 isolate after 3 to 5 days by broth microdilution method. Summed up:
as §1

Assay [11] relates to Mycobacteroides abscessus. Description: Antimicrobial activity against Mycobacterium abscessus R47 isolate after 3 to 5 days by broth microdilution method. In short, it runs like this:
as §1

For assay [12], the system named is Mycobacteroides abscessus. Description: Antimicrobial activity against Mycobacterium abscessus R50 isolate after 3 to 5 days by broth microdilution method. In short, it runs like this:
as §1

Assay [13] has as its system Mycobacteroides abscessus. As to the kind of experiment: Antimicrobial activity against Mycobacterium abscessus R49 isolate after 3 to 5 days by broth microdilution method. Summed up: as §1
Assay [14] relates to Mycobacteroides abscessus. Description: Antimicrobial activity against Mycobacterium abscessus R61 isolate after 3 to 5 days by broth microdilution method. Summed up:
as §1

The subject of assay [15] is Mycobacteroides abscessus. Description: Antimicrobial activity against Mycobacterium abscessus CH10 isolate after 3 to 5 days by broth microdilution method. Summed up:
as §1

The test system of another assay is Mycobacteroides chelonae. As to the kind of experiment: Antimicrobial activity against Mycobacterium chelonae after 3 to 5 days by broth microdilution method. Summed up: as §1
Assay [16] relates to Mycobacteroides abscessus. Description: Antimicrobial activity against Mycobacterium abscessus R65 isolate after 3 to 5 days by broth microdilution method. Summed up: as §1
Assay [17] relates to Mycobacteroides abscessus. Description: Antimicrobial activity against Mycobacterium abscessus NTU459 isolate after 3 to 5 days by broth microdilution method. Summed up:
as §1

The subject of assay [18] is Mycobacteroides abscessus. As to the kind of experiment: Antimicrobial activity against Mycobacterium abscessus R51 isolate after 3 to 5 days by broth microdilution method. Summed up:
as §1

In assay [19] the test system is Mycobacteroides abscessus. Description: Antimicrobial activity against Mycobacterium abscessus R54 isolate after 3 to 5 days by broth microdilution method. In short, it runs like this:
as §1

Assay [20] relates to Mycobacteroides abscessus. Description: Antimicrobial activity against Mycobacterium abscessus NTU445 isolate after 3 to 5 days by broth microdilution method. Summed up:
as §1

Values after ≈ are worked out from the molar mass of the structure shown.

In the case of `NC[C@H]1O[C@H](O[C@H]2C(O)[C@@H](O[C@H]3O[C@H](CO)[C@@H](O)[C@H](N)[C@H]3O)[C@H](N)C[C@@H]2N)[C@H](N)C[C@@H]1O` (single isomer, unassigned) [TOBRAMYCIN], the MIC (usually the lowest concentration that inhibits growth of the organism) in assay [1] was greater than 128 µg/mL; in [2], 32 µg/mL (≈ 68.4 µM); in [3], 64 µg/mL (≈ 137 µM); in assay [6], 64 µg/mL (≈ 137 µM); in assay [7] it was 128 µg/mL (≈ 274 µM); in assay [8], 16 µg/mL (≈ 34.2 µM). In addition, the MIC in assay [9] was 8 µg/mL (≈ 17.1 µM); in assay [10], 4 µg/mL (≈ 8.56 µM); in assay [11], 16 µg/mL (≈ 34.2 µM); in assay [12] it was 16 µg/mL (≈ 34.2 µM); in assay [13], 16 µg/mL (≈ 34.2 µM); in [14], 16 µg/mL (≈ 34.2 µM). Moreover, the minimal inhibitory concentration (MIC) in assay [15] is greater than 128 µg/mL; in [16], 16 µg/mL (≈ 34.2 µM); in assay [17] it was 8 µg/mL (≈ 17.1 µM); in [18], 32 µg/mL (≈ 68.4 µM); in assay [19] it was 32 µg/mL (≈ 68.4 µM); in assay [20], 16 µg/mL (≈ 34.2 µM). Besides, the MIC50 – broadly, an inhibitory concentration at the 50% level, which refers to growth in some studies and to a panel of isolates in others – turned out to be 16 µg/mL (≈ 34.2 µM) in [4], 8 µg/mL (≈ 17.1 µM) in [5] and 16 µg/mL (≈ 34.2 µM) against Mycobacteroides chelonae. Further, the MIC90 (in general, an inhibitory concentration at the 90% level, which refers to growth in some studies and to a panel of isolates in others) in [4] came out at 64 µg/mL (≈ 137 µM); in [5] it was 16 µg/mL (≈ 34.2 µM); in the assay on Mycobacteroides chelonae, 32 µg/mL (≈ 68.4 µM).

Take `CN[C@@H]1[C@H](O[C@H]2[C@H](O[C@H]3[C@H](O)[C@@H](O)[C@H](N=C(N)N)[C@@H](O)[C@@H]3N=C(N)N)O[C@@H](C)[C@]2(O)C=O)O[C@@H](CO)[C@H](O)[C@H]1O` (stereo in doubt) [STREPTOMYCIN]: the MIC in [1] was greater than 128 µg/mL; in assay [2], greater than 128 µg/mL; in assay [3], greater than 128 µg/mL; in assay [6], greater than 128 µg/mL; in assay [7] it was 128 µg/mL (≈ 220 µM); in [8] it was 128 µg/mL (≈ 220 µM). For the same compound, the MIC is 128 µg/mL (≈ 220 µM) in assay [9]; greater than 128 µg/mL in assay [10]; greater than 128 µg/mL in [11]; greater than 128 µg/mL in assay [12]; 128 µg/mL (≈ 220 µM) in assay [13]; greater than 128 µg/mL in assay [14]. The MIC in assay [15], in assay [16], in assay [17], in assay [18], in assay [19] and in assay [20] was greater than 128 µg/mL in each case. Moreover, the MIC50 in assay [4] is 64 µg/mL (≈ 110 µM); in assay [5], 128 µg/mL (≈ 220 µM); in the assay with Mycobacteroides chelonae, 64 µg/mL (≈ 110 µM). The MIC90 in assay [4] is 128 µg/mL (≈ 220 µM); in assay [5] it was greater than 128 µg/mL; in the assay with Mycobacteroides chelonae it was 128 µg/mL (≈ 220 µM).

For `NCC[C@H](O)C(=O)N[C@@H]1C[C@H](N)[C@@H](O[C@H]2O[C@H](CN)[C@@H](O)[C@H](O)[C@H]2O)[C@H](O)[C@H]1O[C@H]1O[C@H](CO)[C@@H](O)[C@H](N)[C@H]1O` [AMIKACIN], the minimal inhibitory concentration (MIC) in assay [1] is greater than 128 µg/mL; in assay [2] it was 64 µg/mL (≈ 109 µM); in assay [3] it was 4 µg/mL (≈ 6.83 µM); in assay [6], 4 µg/mL (≈ 6.83 µM); in assay [7], 4 µg/mL (≈ 6.83 µM); in [8], 32 µg/mL (≈ 54.6 µM). In addition, the minimal inhibitory concentration (MIC) in assay [9], in assay [10], in [11], in assay [12], in assay [13] and in assay [14] was 32 µg/mL (≈ 54.6 µM) each time. The minimum inhibitory concentration (MIC) in assay [15] was greater than 128 µg/mL; in [16], 32 µg/mL (≈ 54.6 µM); in assay [17], 32 µg/mL (≈ 54.6 µM); in [18], 32 µg/mL (≈ 54.6 µM); in [19], 32 µg/mL (≈ 54.6 µM); in assay [20] it was 32 µg/mL (≈ 54.6 µM). Moreover, the MIC50 amounted to 1 µg/mL (≈ 1.71 µM) in [4], 16 µg/mL (≈ 27.3 µM) in assay [5] and 8 µg/mL (≈ 13.7 µM) with Mycobacteroides chelonae. Besides, the MIC90 was found to be 4 µg/mL (≈ 6.83 µM) in [4], 32 µg/mL (≈ 54.6 µM) in assay [5] and 8 µg/mL (≈ 13.7 µM) against Mycobacteroides chelonae.

Consider `CN[C@@H]1[C@@H](O)[C@@H](O[C@@H]2[C@@H](O)[C@H](O[C@H]3O[C@H](CN)[C@@H](O)[C@H](O)[C@H]3O)[C@@H](N)C[C@H]2NC(=O)[C@@H](O)CN)OC[C@]1(C)O` [ISEPAMICIN], for which the minimal inhibitory concentration (MIC) in [1] was greater than 128 µg/mL; in [2], 32 µg/mL (≈ 56.2 µM); in [3] it was 32 µg/mL (≈ 56.2 µM); in [6] it was 32 µg/mL (≈ 56.2 µM); in [7], 64 µg/mL (≈ 112 µM); in assay [8], 8 µg/mL (≈ 14 µM). The MIC in assay [9] was 16 µg/mL (≈ 28.1 µM); in assay [10] it was 16 µg/mL (≈ 28.1 µM); in assay [11] it was 16 µg/mL (≈ 28.1 µM); in [12] it was 16 µg/mL (≈ 28.1 µM); in assay [13] it was 8 µg/mL (≈ 14 µM); in [14], 16 µg/mL (≈ 28.1 µM). Moreover, the minimum inhibitory concentration (MIC) in assay [15] is greater than 128 µg/mL; in assay [16], 16 µg/mL (≈ 28.1 µM); in assay [17], 32 µg/mL (≈ 56.2 µM); in [18] it was 16 µg/mL (≈ 28.1 µM); in assay [19], 16 µg/mL (≈ 28.1 µM); in assay [20], 32 µg/mL (≈ 56.2 µM). In addition, the MIC50 in assay [4] was 8 µg/mL (≈ 14 µM); in assay [5], 8 µg/mL (≈ 14 µM); in the assay with Mycobacteroides chelonae, 4 µg/mL (≈ 7.02 µM). The MIC90 was determined as 16 µg/mL (≈ 28.1 µM) in [4], 16 µg/mL (≈ 28.1 µM) in assay [5] and 8 µg/mL (≈ 14 µM) against Mycobacteroides chelonae.

As to `NC[C@H]1O[C@H](O[C@H]2[C@H](O)[C@@H](O[C@H]3O[C@H](CO)[C@@H](O)[C@H](N)[C@H]3O)[C@H](N)C[C@@H]2N)[C@H](O)[C@@H](O)[C@@H]1O` [KANAMYCIN], the MIC in assay [1] was greater than 128 µg/mL; in [2], 16 µg/mL (≈ 33 µM); in assay [3], 32 µg/mL (≈ 66 µM); in assay [6], 32 µg/mL (≈ 66 µM); in [7], greater than 128 µg/mL; in [8], 8 µg/mL (≈ 16.5 µM). Moreover, the minimal inhibitory concentration (MIC) in assay [9] worked out at 4 µg/mL (≈ 8.26 µM); in [10] it was 8 µg/mL (≈ 16.5 µM); in assay [11], 8 µg/mL (≈ 16.5 µM); in [12], 8 µg/mL (≈ 16.5 µM); in [13], 4 µg/mL (≈ 8.26 µM); in assay [14] it was 8 µg/mL (≈ 16.5 µM). Further, the minimal inhibitory concentration (MIC) in assay [15] was greater than 128 µg/mL; in [16], 8 µg/mL (≈ 16.5 µM); in assay [17], 16 µg/mL (≈ 33 µM); in assay [18], 16 µg/mL (≈ 33 µM); in assay [19], 8 µg/mL (≈ 16.5 µM); in [20] it was 16 µg/mL (≈ 33 µM). For the same compound, the values for the MIC50 (in assay [4]; in assay [5]; in the assay on Mycobacteroides chelonae) were 8 µg/mL (≈ 16.5 µM), 8 µg/mL (≈ 16.5 µM) and 4 µg/mL (≈ 8.26 µM), respectively. The MIC90 in assay [4] is 32 µg/mL (≈ 66 µM); in [5] it was 8 µg/mL (≈ 16.5 µM); in the assay with Mycobacteroides chelonae it was 8 µg/mL (≈ 16.5 µM).
